How the values were obtained:
[1] = folding enthalpy; higher = less favourable; fluorescence melt of hairpins on a sequencing array, two-state fit; conditions: sodium 0.088 M
Summary of the method: (§1)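 With Cy3 and quencher oligos annealed, library hairpins on a sequenced MiSeq flow cell were imaged for Cy3 fluorescence in 50 mM Na-HEPES pH 8.0, 25 mM NaCl, in 2.5 °C steps up to 60 °C. Melting temperature and folding enthalpy were derived from bootstrapped two-state fits of signals normalised to pre-quench Cy3 and to control constructs. Four replicates were combined by inverse variance, with fitted temperatures raised by 9.35 °C to match UV melts.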

[2] = melting temperature; fluorescence melt of hairpins on a sequencing array, two-state fit, raised by 9.35 °C to match UV melts; conditions: sodium 0.088 M
Summary of the method: as §1

GCACTGCGAAAGCAATGC (((.(((....))).)))
folding enthalpy [1]: -40.9 kcal/mol | Tm [2]: 51.5 °C

GCACTGCGAAAGCACCGC ((..(((....)))..))
folding enthalpy [1]: -9.03 kcal/mol | Tm [2]: 29.5 °C

GCACTGCGAAAGCATCGC ((..(((....)))..))
folding enthalpy [1]: -12.8 kcal/mol | Tm [2]: 39.5 °C

GCACTGCGAAAGCATTGC (((.(((....))).)))
folding enthalpy [1]: -42.6 kcal/mol | Tm [2]: 52.5 °C

GCACTGCGAAAGCCGAGC ((.(.((....)).).))
folding enthalpy [1]: -20.2 kcal/mol | Tm [2]: 38.8 °C

GCACTGCGAAAGCCGGGC ((.(.((....)).).))
folding enthalpy [1]: -22.7 kcal/mol | Tm [2]: 57.1 °C

GCACTGCGAAAGCGGAGC ((.(.((....)).).))
folding enthalpy [1]: -19.8 kcal/mol | Tm [2]: 49.9 °C

GCACTGCGAAAGCGGGGC ((.(.((....)).).))
folding enthalpy [1]: -33.5 kcal/mol | Tm [2]: 67.2 °C

GCACTGCGAAAGCTATGC (((..((....))..)))
folding enthalpy [1]: -16.7 kcal/mol | Tm [2]: 40.3 °C

GCACTGCGAAAGCTCTGC (((..((....))..)))
folding enthalpy [1]: -17.4 kcal/mol | Tm [2]: 35.8 °C

GCACTGCGAAAGCTTTGC (((..((....))..)))
folding enthalpy [1]: -24.5 kcal/mol | Tm [2]: 42.9 °C

GCACTGGGAAACCAGCGC ((.((((....)))).))
folding enthalpy [1]: -40.7 kcal/mol | Tm [2]: 51.9 °C

GCACTTCCGAAAGGATGC (((..(((....))))))
folding enthalpy [1]: -17.7 kcal/mol | Tm [2]: 37.9 °C

GCAGAAGGAAACCTCTGC (((((.(....).)))))
folding enthalpy [1]: -28.2 kcal/mol | Tm [2]: 45.2 °C

GCAGACCGAAAGGTTGC (((.(((....))))))
folding enthalpy [1]: -28.9 kcal/mol | Tm [2]: 53.5 °C

GCAGACGAAAGTCATGC ((((((....))).)))
folding enthalpy [1]: -24.1 kcal/mol | Tm [2]: 51 °C

GCAGACGAAAGTCCCTGC ((((((....)))..)))
folding enthalpy [1]: -14.8 kcal/mol | Tm [2]: 32.9 °C

GCAGACGAAAGTCGGTGC ((((((....)))..)))
folding enthalpy [1]: -19.3 kcal/mol | Tm [2]: 50.2 °C

GCAGACGAAAGTCGTGC ((((((....))).)))
folding enthalpy [1]: -24.1 kcal/mol | Tm [2]: 54.1 °C

GCAGACGAAAGTCGTTGC ((((((....)))..)))
folding enthalpy [1]: -14.1 kcal/mol | Tm [2]: 50.5 °C

GCAGACGAAAGTCTATGC ((((((....)))..)))
folding enthalpy [1]: -14.9 kcal/mol | Tm [2]: 45.8 °C

GCAGACGAAAGTCTGTGC ((((((....)))..)))
folding enthalpy [1]: -22.2 kcal/mol | Tm [2]: 61.3 °C

GCAGAGACGAAAGTCTGC (((..(((....))))))
folding enthalpy [1]: -19.6 kcal/mol | Tm [2]: 51.7 °C

GCAGAGCGAAAGCAGTGC (((..((....))..)))
folding enthalpy [1]: -15.1 kcal/mol | Tm [2]: 45.8 °C

GCAGAGCGAAAGCCCAGC ((.(.((....)).).))
folding enthalpy [1]: -12.2 kcal/mol | Tm [2]: 33 °C

GCAGAGCGAAAGCCTTGC (((..((....))..)))
folding enthalpy [1]: -14.5 kcal/mol | Tm [2]: 43.5 °C

GCAGAGCGAAAGCGCAGC ((.(.((....)).).))
folding enthalpy [1]: -19.6 kcal/mol | Tm [2]: 59.6 °C

GCAGAGCGAAAGCGCCGC ((.(.((....)).).))
folding enthalpy [1]: -28.2 kcal/mol | Tm [2]: 64 °C

GCAGAGCGAAAGCGGTGC (((..((....))..)))
folding enthalpy [1]: -23.7 kcal/mol | Tm [2]: 63.5 °C

GCAGAGCGAAAGCTTCGC ((..(((....)))..))
folding enthalpy [1]: -17.2 kcal/mol | Tm [2]: 44.8 °C

GCAGAGGAAACTCTGC ((((((....))))))
folding enthalpy [1]: -35.2 kcal/mol | Tm [2]: 65.8 °C

GCAGATCCGAAAGGATGC (((..(((....))))))
folding enthalpy [1]: -16.3 kcal/mol | Tm [2]: 45.2 °C

GCAGATCGAAAGATTTGC (((.(((....))).)))
folding enthalpy [1]: -43.6 kcal/mol | Tm [2]: 52.1 °C

GCAGATGGAAACACCTGC ((((.((....)).))))
folding enthalpy [1]: -28.9 kcal/mol | Tm [2]: 44.2 °C

GCAGATTCGAAAGAATGC (((..(((....))))))
folding enthalpy [1]: -13.9 kcal/mol | Tm [2]: 36.3 °C

GCAGCCGAAAGGCAATGC ((((((....)))..)))
folding enthalpy [1]: -17 kcal/mol | Tm [2]: 52.1 °C

GCAGCCGAAAGGCAGTGC ((((((....)))..)))
folding enthalpy [1]: -17.4 kcal/mol | Tm [2]: 50.6 °C

GCAGCCGAAAGGCCATGC ((((((....)))..)))
folding enthalpy [1]: -13.9 kcal/mol | Tm [2]: 40.3 °C

GCAGCCGAAAGGCTCTGC ((((((....)))..)))
folding enthalpy [1]: -12.2 kcal/mol | Tm [2]: 46.3 °C

GCAGCCGGAAACAGCTGC (((((.(....).)))))
folding enthalpy [1]: -40.9 kcal/mol | Tm [2]: 55.7 °C

GCAGCCGGAAACGACTGC ((((.((....)).))))
folding enthalpy [1]: -43.5 kcal/mol | Tm [2]: 56.6 °C

GCAGCCGGAAACGGCTAC (.(((((....))))).)
folding enthalpy [1]: -11.3 kcal/mol | Tm [2]: 45.9 °C

GCAGCCTCGAAAGAGTGC (((..(((....))))))
folding enthalpy [1]: -15.5 kcal/mol | Tm [2]: 37 °C

GCAGCGCGAAAGCAATGC (((..((....))..)))
folding enthalpy [1]: -25.3 kcal/mol | Tm [2]: 54.9 °C

GCAGCGCGAAAGCACCGC ((.(.((....)).).))
folding enthalpy [1]: -21.5 kcal/mol | Tm [2]: 41.3 °C

GCAGCGCGAAAGCCTTGC (((..((....))..)))
folding enthalpy [1]: -12.4 kcal/mol | Tm [2]: 40 °C

GCAGCGCGAAAGCGAAGC ((..(((....)))..))
folding enthalpy [1]: -18.7 kcal/mol | Tm [2]: 57.5 °C

GCAGCGCGAAAGCTCGGC ((.(.((....)).).))
folding enthalpy [1]: -20.9 kcal/mol | Tm [2]: 42.9 °C

GCAGCGGGAAACCACTGC ((((.((....)).))))
folding enthalpy [1]: -43.3 kcal/mol | Tm [2]: 52.2 °C

GCAGCGGGAAACCGCCGC ((.((((....)))).))
folding enthalpy [1]: -18.6 kcal/mol | Tm [2]: 55.2 °C

GCAGCTCGAAAGAGTGC (((.(((....))))))
folding enthalpy [1]: -30 kcal/mol | Tm [2]: 51.4 °C

GCAGCTGGAAACGGCTGC (((((.(....).)))))
folding enthalpy [1]: -46.1 kcal/mol | Tm [2]: 60.2 °C

GCAGCTGGAAACGGTTGC (((.(.(....).).)))
folding enthalpy [1]: -29.1 kcal/mol | Tm [2]: 41.1 °C

GCAGGAGCGAAAGCTTGC (((..(((....))))))
folding enthalpy [1]: -16.5 kcal/mol | Tm [2]: 44.2 °C

GCAGGAGGAAACTCCTAC (.(((((....))))).)
folding enthalpy [1]: -15.2 kcal/mol | Tm [2]: 37.8 °C

GCAGGAGGAAACTCTTGC (((.(((....))).)))
folding enthalpy [1]: -34.8 kcal/mol | Tm [2]: 46.7 °C

GCAGGCCGAAAGGCTTGC (((.(((....))).)))
folding enthalpy [1]: -29.2 kcal/mol | Tm [2]: 69.1 °C

GCAGGCGAAAGCCATGC ((((((....))).)))
folding enthalpy [1]: -19.9 kcal/mol | Tm [2]: 61 °C

GCAGGCGAAAGCCGCTGC ((((((....)))..)))
folding enthalpy [1]: -14.8 kcal/mol | Tm [2]: 68 °C

GCAGGCGAAAGCCTTTGC ((((((....)))..)))
folding enthalpy [1]: -11 kcal/mol | Tm [2]: 41 °C

GCAGGGCGAAAGCCTTGC (((.(((....))).)))
folding enthalpy [1]: -40.3 kcal/mol | Tm [2]: 61.2 °C

GCAGGGCGAAAGCTATGC (((..((....))..)))
folding enthalpy [1]: -20.4 kcal/mol | Tm [2]: 54.1 °C

GCAGGGCGAAAGCTCCGC ((.(.((....)).).))
folding enthalpy [1]: -17.6 kcal/mol | Tm [2]: 49.5 °C

GCAGGGCGAAAGCTGTGC (((..((....))..)))
folding enthalpy [1]: -21.7 kcal/mol | Tm [2]: 52.2 °C

GCAGGTCGAAAGACATGC (((.(((....))).)))
folding enthalpy [1]: -40.4 kcal/mol | Tm [2]: 64.2 °C

GCAGGTCGAAAGACGTGC (((.(((....))).)))
folding enthalpy [1]: -42.9 kcal/mol | Tm [2]: 62.8 °C

GCAGGTTCGAAAGAATGC (((..(((....))))))
folding enthalpy [1]: -11.1 kcal/mol | Tm [2]: 30.9 °C

GCAGTACGAAAGTAGTGC (((.(((....))).)))
folding enthalpy [1]: -47 kcal/mol | Tm [2]: 57.6 °C

GCAGTACGAAAGTATGC (((.(((....))))))
folding enthalpy [1]: -31.3 kcal/mol | Tm [2]: 48.4 °C

GCAGTAGGAAACTGTTGC (((..((....))..)))
folding enthalpy [1]: -18.3 kcal/mol | Tm [2]: 32.2 °C

GCAGTCCCGAAAGGGTGC (((..(((....))))))
folding enthalpy [1]: -15.3 kcal/mol | Tm [2]: 43.5 °C

GCAGTCCGAAAGGATGC (((.(((....))))))
folding enthalpy [1]: -32.1 kcal/mol | Tm [2]: 52.3 °C

GCAGTCGAAAGACCATGC ((((((....)))..)))
folding enthalpy [1]: -16.2 kcal/mol | Tm [2]: 35.1 °C

GCAGTCGAAAGACCCTGC ((((((....)))..)))
folding enthalpy [1]: -17.3 kcal/mol | Tm [2]: 33 °C

GCAGTCGAAAGACCTGC ((((((....))).)))
folding enthalpy [1]: -29.9 kcal/mol | Tm [2]: 51.2 °C

GCAGTCGAAAGACGGTGC ((((((....)))..)))
folding enthalpy [1]: -19 kcal/mol | Tm [2]: 48.5 °C

GCAGTCGAAAGACGTGC ((((((....))).)))
folding enthalpy [1]: -17.4 kcal/mol | Tm [2]: 51.8 °C

GCAGTCGAAAGACGTTGC ((((((....)))..)))
folding enthalpy [1]: -17 kcal/mol | Tm [2]: 45.9 °C

GCAGTGCGAAAGCAACGC ((..(((....)))..))
folding enthalpy [1]: -15.1 kcal/mol | Tm [2]: 58.7 °C

GCAGTGCGAAAGCACCGC ((.((((....)))).))
folding enthalpy [1]: -17.4 kcal/mol | Tm [2]: 62 °C

GCAGTGCGAAAGCAGTGC (((.(((....))).)))
folding enthalpy [1]: -37.9 kcal/mol | Tm [2]: 66.4 °C

GCAGTGCGAAAGCATGGC ((..(((....)))..))
folding enthalpy [1]: -19.2 kcal/mol | Tm [2]: 54 °C

GCAGTGCGAAAGCCCCGC ((.(.((....)).).))
folding enthalpy [1]: -10.3 kcal/mol | Tm [2]: 41.1 °C

GCAGTGCGAAAGCCCGGC ((.(.((....)).).))
folding enthalpy [1]: -18.4 kcal/mol | Tm [2]: 45 °C

GCAGTGCGAAAGCGCCGC ((.(.((....)).).))
folding enthalpy [1]: -17.9 kcal/mol | Tm [2]: 52 °C

GCAGTGCGAAAGCTCGGC ((.(.((....)).).))
folding enthalpy [1]: -25.6 kcal/mol | Tm [2]: 54.3 °C

GCAGTGCGAAAGCTCTGC ((((.((....)).))))
folding enthalpy [1]: -40.3 kcal/mol | Tm [2]: 65.8 °C

GCAGTTCCGAAAGGATGC (((..(((....))))))
folding enthalpy [1]: -17.8 kcal/mol | Tm [2]: 36.7 °C

GCAGTTCGAAAGAATTGC (((.(((....))).)))
folding enthalpy [1]: -38.5 kcal/mol | Tm [2]: 52.6 °C

GCAGTTGGAAACAATTGC (((.(((....))).)))
folding enthalpy [1]: -31.2 kcal/mol | Tm [2]: 46.9 °C

GCATAACCGAAAGGTTGC (((..(((....))))))
folding enthalpy [1]: -15.4 kcal/mol | Tm [2]: 46.6 °C
